Reference: ChEMBL document CHEMBL1821721, “Probing the difference between BH3 groove of Mcl-1 and Bcl-2 protein: Implications for dual inhibitors design” (Eur J Med Chem, 2011)

How the values were obtained:
[1] = molecular target: Induced myeloid leukemia cell differentiation protein Mcl-1 (Homo sapiens, UniProt Q07820); assay: Displacement of FAM-Bid peptide from human Mcl-1 after 30 mins by competitive fluorescence polarization assay
Summary of the method: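 Serial compound dilutions added with 0.01% Triton X-100; polarization read after 30 min. Controls were protein plus peptide, and peptide alone. Ki calculated with an FP-specific competitive binding equation.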

[2] = molecular target: Apoptosis regulator Bcl-2 (Homo sapiens, UniProt P10415); assay: Displacement of FAM-Bid peptide from human recombinant Bcl2 after 30 mins by competitive fluorescence polarization assay
Sequence of Apoptosis regulator Bcl-2 (P10415 whole entry): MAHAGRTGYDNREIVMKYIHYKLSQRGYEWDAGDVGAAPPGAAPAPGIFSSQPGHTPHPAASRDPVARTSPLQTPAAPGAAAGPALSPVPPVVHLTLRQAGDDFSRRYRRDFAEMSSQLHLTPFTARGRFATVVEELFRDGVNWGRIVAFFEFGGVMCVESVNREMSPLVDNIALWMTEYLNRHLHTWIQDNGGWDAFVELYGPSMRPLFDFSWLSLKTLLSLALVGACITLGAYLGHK
Summary of the method: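 Bcl-2 (40 nM) preincubated with 10 nM FAM-Bid peptide (Kd 8 nM) in 100 mM potassium phosphate pH 7.5, bovine gamma globulin, 0.02% sodium azide. Serial compound dilutions added in 0.01% Triton X-100; polarization read after 30 min. Controls were protein plus peptide, and peptide alone. Ki derived from an equation developed for FP assays.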

HL-60 = assay: Cytotoxicity in human HL60 cells overexpressing Bcl-2 after 48 hrs by MTT assay; assay type: functional, cell-based; details: HL-60, 48 h
K562 = assay: Cytotoxicity in human K562 cells overexpressing Mcl-1 after 48 hrs by MTT assay; assay type: functional, cell-based; details: K562, 48 h
MCF7 = assay: Cytotoxicity in human MCF7 cells overexpressing Mcl-1after 48 hrs by MTT assay; assay type: functional, cell-based; details: MCF7, 48 h

Sequence of Induced myeloid leukemia cell differentiation protein Mcl-1 (Q07820 whole entry): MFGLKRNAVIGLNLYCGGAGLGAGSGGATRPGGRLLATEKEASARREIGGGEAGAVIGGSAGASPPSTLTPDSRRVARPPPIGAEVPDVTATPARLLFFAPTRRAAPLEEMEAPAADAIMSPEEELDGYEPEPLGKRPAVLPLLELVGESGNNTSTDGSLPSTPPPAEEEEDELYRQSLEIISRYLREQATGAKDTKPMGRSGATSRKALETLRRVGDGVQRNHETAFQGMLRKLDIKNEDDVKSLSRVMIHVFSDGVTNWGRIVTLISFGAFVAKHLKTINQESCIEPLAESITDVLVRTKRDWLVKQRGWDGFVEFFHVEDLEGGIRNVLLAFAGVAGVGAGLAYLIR

| SMILES | Ki [1] [nM] | Ki [2] [nM] | IC50 (HL-60) [nM] | IC50 (K562) [nM] | IC50 (MCF7) [nM] |
| --- | --- | --- | --- | --- | --- |
| COc1ccccc1Oc1ccc2c3c(cccc13)C1=NC(=O)C(C#N)=C12 | 149 | 886 | – | – | – |
| Cc1cccc(Oc2ccc3c4c(cccc24)C2=NC(=O)C(C#N)=C23)c1 | 445 | 6030 | – | – | – |
| Cc1ccccc1Oc1ccc2c3c(cccc13)C1=NC(=O)C(C#N)=C12 | 213 | 1430 | – | – | – |
| CCC(C)c1ccc(Oc2ccc3c4c(cccc24)C2=NC(=O)C(C#N)=C23)cc1 (stereo not drawn) | – | – | 40 | 50 | 20 |
| Cc1ccc(Oc2ccc3c4c(cccc24)C2=NC(=O)C(C#N)=C23)cc1 | 174 | 445 | – | – | – |
| COc1cccc(Oc2ccc3c4c(cccc24)C2=NC(=O)C(C#N)=C23)c1 | 375 | 16600 | > 50000 | 8300 | 6400 |

More lines, main results first:

| Ki [1] [nM] | Ki [2] [nM] | SMILES | IC50 (HL-60) [nM] | IC50 (K562) [nM] | IC50 (MCF7) [nM] |
| --- | --- | --- | --- | --- | --- |
| 122 | 304 | COc1ccc(Oc2ccc3c4c(cccc24)C2=NC(=O)C(C#N)=C23)cc1 | 1900 | 4700 | 5100 |
| – | 232 | CC(C)c1ccc(Oc2ccc3c4c(cccc24)C2=NC(=O)C(C#N)=C23)cc1 | – | – | – |
| – | 308 | N#CC1=C2C(=NC1=O)c1cccc3c(Oc4ccc(-c5ccccc5)cc4)ccc2c13 | – | – | – |
